# According to ChEMBL document CHEMBL1149098, “Design, synthesis, and evaluation of novel thienopyrrolizinones as antitubulin agents” (J Med Chem, 2004):
# Legend:
# L1210 [1] = assay: In vitro antiproliferative activity against L1210 cell line, activity expressed as growth inhibition; assay type: functional; settings: Mus musculus
# Procedure, shortened: (§1)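 MTT proliferation assay. Adherent cells trypsinized and seeded at densities keeping controls in exponential growth. Drug exposure for four doubling times, at most 7 days. MTT (5 mg/mL stock) added for 4 h at 37 °C, formazan dissolved in DMSO, OD read at 540 nm. % growth from treated/control OD, tri- or hexaplicates averaged against log concentration. GI50 from linear regression on the linear zone.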
# L1210 [2] = assay: Compound was tested for percentage of L1210 cells accumulated in the G2 + M + 8N phase of the cell cycle at 50 uM; assay type: functional, Mus musculus
# Procedure, shortened: (§2)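 Flow cytometry of L1210 cells (2.5×10^5/mL) exposed to drug for 21 h (about two doubling times). Cells fixed in 70% ethanol, washed twice in PBS, then 30 min in PBS with 100 µg/mL RNAse and 25 µg/mL propidium iodide. 10 000 cells counted per sample. Reported as % of cells in G2 + M + 8N.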
# Mus musculus [3] = assay: In vivo anticancer activity against an ip P388 murine model after intravenous administration of 100 mg/kg compound; assay type: functional
# Procedure, shortened: (§3)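 Female B6D2F1 mice, 4–6 weeks old, 20–22 g, inoculated ip with 10^6 P388 leukemia cells. Single ip or iv injection on day 1 at the listed dose (range 25–400 mg/kg). BCNU run as internal reference. Median survival of treated versus control mice gives T/C (%). Activity threshold set at T/C 125%.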
# Mus musculus [4] = assay: In vivo anticancer activity against an ip P388 murine model after intravenous administration of 25 mg/kg compound; assay type: functional; procedure, shortened: as §3
# Mus musculus [5] = assay: In vivo anticancer activity against an ip P388 murine model after intraperitoneal administration of 50 mg/kg compound; assay type: functional; procedure, shortened: as §3
# Mus musculus [6] = assay: In vivo anticancer activity against an ip P388 murine model after intraperitoneal administration of 100 mg/kg compound; assay type: functional; procedure, shortened: as §3
# Mus musculus [7] = assay: In vivo anticancer activity against an ip P388 murine model after intravenous administration of 200 mg/kg compound; assay type: functional; procedure, shortened: as §3
# Mus musculus [8] = assay: In vivo anticancer activity against an ip P388 murine model after intraperitoneal administration of 25 mg/kg compound; assay type: functional; procedure, shortened: as §3
# Mus musculus [9] = assay: In vivo anticancer activity against an ip P388 murine model after intraperitoneal administration of 400 mg/kg compound; assay type: functional; procedure, shortened: as §3
# Mus musculus [10] = assay: In vivo anticancer activity against an ip P388 murine model after intraperitoneal administration of 200 mg/kg compound; assay type: functional; procedure, shortened: as §3
# Tubulin = Tubulin (Bos taurus, UniProt Q6B856+Q862L2+Q862F3); assay: Inhibitory concentration against calf tubulin polymerization; assay type: protein assay
# Procedure, shortened: (§4)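 Calf brain tubulin purified by three assembly–disassembly cycles, about 2–3 mg/mL in 0.1 M MES, 0.5 mM MgCl2, 2 mM EGTA, 1 mM GTP, pH 6.6. Assembly followed continuously by turbidimetry at 37 °C. IC50 is the concentration halving the maximum assembly rate of drug-free tubulin. Deoxypodophyllotoxin measured the same day as reference.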
# Mus musculus [11] = assay: In vivo anticancer activity against an ip P388 murine model after intravenous administration of 400 mg/kg compound; assay type: functional; procedure, shortened: as §3
# Mus musculus [12] = assay: In vivo anticancer activity against an ip P388 murine model after intravenous administration of 50 mg/kg compound; assay type: functional; procedure, shortened: as §3
# [13] = Inhibitory concentration against calf microtubule polymerization; assay type: functional, Bos taurus; procedure, shortened: as §4
# LS174T = assay: In vitro antiproliferative activity against LS174T cell line; assay type: functional, Mus musculus; settings: Homo sapiens; procedure, shortened: as §1
# P388 = assay: In vitro antiproliferative activity against P388 cell line; assay type: functional; settings: Mus musculus; procedure, shortened: as §1
# A549 = assay: In vitro antiproliferative activity against A549 cell line; assay type: functional, Mus musculus; settings: Homo sapiens; procedure, shortened: as §1
# L1210 [14] = assay: Compound was tested for percentage of L1210 cells accumulated in the G2 + M + 8N phase of the cell cycle at 0.5 uM; assay type: functional, Mus musculus; procedure, shortened: as §2
# DU-145 = assay: In vitro antiproliferative activity against DU145 cell line; assay type: functional, Mus musculus; settings: Homo sapiens; procedure, shortened: as §1
# OVCAR-3 = assay: In vitro antiproliferative activity against OVCAR-3 cell line; assay type: functional, Mus musculus; settings: Homo sapiens; procedure, shortened: as §1
# B16 = assay: In vitro antiproliferative activity against B16 cell line; assay type: functional; settings: Mus musculus; procedure, shortened: as §1
# A2780 = assay: In vitro antiproliferative activity against A2780 cell line; assay type: functional, Mus musculus; settings: Homo sapiens; procedure, shortened: as §1
# HT-29 = assay: In vitro antiproliferative activity against HT-29 cell line; assay type: functional, Mus musculus; settings: Homo sapiens; procedure, shortened: as §1
# L1210 [15] = assay: In vitro antiproliferative activity against L1210 cell line; assay type: functional; settings: Mus musculus; procedure, shortened: as §1
# KB = assay: In vitro antiproliferative activity against KBA1 cell line; assay type: functional, Mus musculus; settings: Homo sapiens; procedure, shortened: as §1
# NCI-H522 = assay: Cytotoxicity against human NSCL NCI-H522 cell line; assay type: functional
# MDA-N = assay: Cytotoxicity against human breast MDA-N cell line; assay type: functional
# M14 [16] = assay: Cytotoxicity against human melanoma M-14 cell line from the NCI 60 tumoral cell line panel; assay type: functional
# CCRF-CEM = assay: Cytotoxicity against human leukemia CCRF-CEM cell line; assay type: functional
# PC-3 = assay: Cytotoxicity against human prostate PC-3 cell line; assay type: functional
# SW-620 = assay: Cytotoxicity against human colon SW-620 cell line; assay type: functional
# RXF 393 = assay: Cytotoxicity against human renal XF-393 cell line; assay type: functional
# M14 [17] = assay: Cytotoxicity against human melanoma M-14 cell line; assay type: functional
# Homo sapiens [18] = assay: Compound was evaluated for anticancer activity in the hollow fiber assay, activity expressed as sc score; assay type: functional
# Procedure, shortened: (§5)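 Mouse hollow-fiber model: PVDF fibres holding 12 human tumour cell lines implanted ip and sc. Drug in 10% DMSO in saline/Tween-80, given ip once daily for four doses at each of two dose levels, triplicate. Fibres collected the day after the last dose for viable cell mass. Each ≥50% reduction versus vehicle controls scores 2, summed per site.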
# Homo sapiens [19] = species on record: Homo sapiens; assay: Compound was evaluated for anticancer activity in the hollow fiber assay, activity expressed as total score; assay type: functional; procedure, shortened: as §5
# Homo sapiens [20] = assay: Compound was evaluated for anticancer activity in the hollow fiber assay, activity expressed as ip score; assay type: functional; procedure, shortened: as §5
smiles,measurement,setting,value
COc1ccc(-c2cccc3c2-n2cccc2C3=O)cc1OC,GI50,L1210 [1],72.2 µM
O=C1c2scc(-c3cccc(O)c3)c2-n2cccc21,GI50,L1210 [1],29 µM
COc1ccc(-c2csc3c2-n2cccc2C3=O)c(OC)c1OC,GI50,L1210 [1],36.4 µM
COc1ccccc1-c1csc2c1-n1cccc1C2=O,GI50,L1210 [1],18.9 µM
same,Cells,L1210 [2],75%
O=C1c2scc(-c3ccc(O)c(O)c3)c2-n2cccc21,T/C,Mus musculus [3],105%
same,T/C,Mus musculus [4],95%
same,T/C,Mus musculus [5],118%
same,GI50,L1210 [1],0.28 µM
same,T/C,Mus musculus [6],134%
same,T/C,Mus musculus [7],103%
same,T/C,Mus musculus [8],111%
same,T/C,Mus musculus [9],149%
same,T/C,Mus musculus [10],133%
same,IC50,Tubulin,21 µM
same,T/C,Mus musculus [11],21%
same,T/C,Mus musculus [12],101%
Oc1ccc(-c2csc3nc(O)c4cccn4c23)cc1O,GI50,L1210 [1],8.8 µM
O=C1c2cccc(-c3ccco3)c2-n2cccc21,GI50,L1210 [1],27.6 µM
O=C1c2scc(-c3ccc(O)c(O)c3O)c2-n2cccc21,GI50,L1210 [1],12 µM
COc1ccc(-c2csc3nc(O)c4cccn4c23)cc1OC,GI50,L1210 [1],> 100 µM
COc1ccc(-c2coc3c2-n2cccc2C3=O)cc1OC,GI50,L1210 [1],24.2 µM
Cc1csc2c1-n1cccc1C2=O,GI50,L1210 [1],> 100 µM
COc1ccc(-c2csc3c2-n2cccc2/C3=N/O)cc1,GI50,L1210 [1],34.3 µM
O=C1c2scc(-c3ccccc3O)c2-n2cccc21,GI50,L1210 [1],3.7 µM
COc1ccc(C2CC(=O)c3cccn32)cc1O (stereo unspecified),GI50,L1210 [1],25 µM
COc1ccc(-c2csc3c2-n2cccc2C3=O)cc1O,T/C,Mus musculus [3],102%
same,T/C,Mus musculus [4],102%
same,IC50,[13],2.9 µM
same,GI50,LS174T,0.887 µM
same,GI50,P388,0.021 µM
same,GI50,A549,0.045 µM
same,Cells,L1210 [14],86%
same,T/C,Mus musculus [5],116%
same,GI50,DU-145,0.043 µM
same,GI50,OVCAR-3,0.031 µM
same,GI50,L1210 [1],0.015 µM
same,T/C,Mus musculus [6],121%
same,T/C,Mus musculus [7],103%
same,T/C,Mus musculus [8],108%
same,T/C,Mus musculus [9],121%
same,GI50,B16,0.023 µM
same,GI50,A2780,0.04 µM
same,T/C,Mus musculus [10],117%
same,IC50,Tubulin,2.9 µM
same,T/C,Mus musculus [11],19%
same,T/C,Mus musculus [12],104%
same,GI50,HT-29,0.713 µM
same,GI50,L1210 [15],0.015 µM
same,GI50,KB,0.015 µM
O=C1c2scc(-c3ccc(Cl)cc3)c2-n2cccc21,GI50,NCI-H522,3.16 µM
same,GI50,MDA-N,7.94 µM
same,GI50,M14 [16],50.1 µM
same,GI50,CCRF-CEM,100 µM
same,GI50,PC-3,100 µM
same,GI50,SW-620,100 µM
same,GI50,RXF 393,100 µM
COc1ccc(-c2csc3c2-n2cccc2/C3=N/OCCCN(C)C)cc1,GI50,L1210 [1],3.9 µM
CCCOc1ccc(-c2csc3c2-n2cccc2C3=O)cc1,GI50,L1210 [1],28.1 µM
CCOc1ccc(-c2csc3c2-n2cccc2C3=O)cc1,GI50,L1210 [1],0.43 µM
O=C1c2sccc2-n2cccc21,GI50,L1210 [1],85 µM
COc1ccc(-c2csc3c2-n2cccc2C3=O)cc1OC,GI50,L1210 [1],11.7 µM
same,IC50,Tubulin,19 µM
O=C1c2scc(-c3ccccc3)c2-n2cccc21,GI50,NCI-H522,12.6 µM
same,GI50,MDA-N,15.8 µM
same,GI50,CCRF-CEM,20 µM
same,GI50,M14 [17],20 µM
same,GI50,PC-3,12.6 µM
same,GI50,SW-620,15.8 µM
same,GI50,RXF 393,12.6 µM
CC(C)Oc1ccc(-c2csc3c2-n2cccc2C3=O)cc1,GI50,L1210 [1],12.2 µM
COc1ccc(-c2csc3c2-n2cccc2C3=O)cc1OCc1ccccc1,GI50,L1210 [1],5.4 µM
O=C1c2scc(-c3ccc(F)cc3)c2-n2cccc21,GI50,NCI-H522,15.8 µM
same,GI50,MDA-N,7.94 µM
same,GI50,CCRF-CEM,31.6 µM
same,GI50,M14 [17],31.6 µM
same,GI50,PC-3,31.6 µM
same,GI50,SW-620,25.1 µM
same,GI50,RXF 393,25.1 µM
COc1cc(-c2csc3c2-n2cccc2C3=O)ccc1O,GI50,L1210 [1],8 µM
O=C1c2cccc(-c3cccs3)c2-n2cccc21,GI50,L1210 [1],71.9 µM
O=C1c2scc(-c3ccc4c(c3)OCO4)c2-n2cccc21,GI50,L1210 [1],4.2 µM
CCCCOc1ccc(-c2csc3c2-n2cccc2C3=O)cc1,GI50,L1210 [1],29.6 µM
COc1ccc(-c2c[nH]c3c2-n2cccc2C3=O)cc1OC,GI50,L1210 [1],11.8 µM
COc1ccc(-c2cc3c(s2)C(=O)c2cccn2-3)cc1,GI50,L1210 [1],9.4 µM
COc1cc(-c2csc3c2-n2cccc2C3=O)ccc1OCc1ccccc1,GI50,L1210 [1],24.1 µM
COc1ccc(-c2csc3c2-n2cccc2C3=O)cc1,GI50,NCI-H522,0.0158 µM
same,GI50,MDA-N,0.0126 µM
same,Activity,Homo sapiens [18],0
same,Activity,Homo sapiens [19],16
same,GI50,CCRF-CEM,0.0316 µM
same,GI50,M14 [17],0.0316 µM
same,GI50,L1210 [1],0.19 µM
same,GI50,PC-3,0.0398 µM
same,Activity,Homo sapiens [20],16
same,GI50,SW-620,0.0251 µM
same,GI50,RXF 393,0.0631 µM
COc1cccc(-c2csc3c2-n2cccc2C3=O)c1,GI50,L1210 [1],5.2 µM
COc1ccc(-c2cccc3c2-n2cccc2C3=O)cc1,GI50,L1210 [1],3 µM
COc1ccc(-c2csc3c2-n2cccc2C3O)cc1 (stereo unspecified),GI50,L1210 [1],4.9 µM
O=C1c2scc(-c3ccc(O)cc3)c2-n2cccc21,GI50,L1210 [1],30.1 µM
